One block for each molecule: values may come before it.
Key:
Format in all cases: cell-based
[1] = molecular target: T1, Adenosine receptor A2b (Homo sapiens) (UniProt P29275); experiment: (§1) Displacement of [3H]MRE 2029F20 from human adenosine A2B receptor expressed in CHO cells; set-up: concentration or dose not given beside the values; settings: concentration not given here
T1 sequence (whole entry): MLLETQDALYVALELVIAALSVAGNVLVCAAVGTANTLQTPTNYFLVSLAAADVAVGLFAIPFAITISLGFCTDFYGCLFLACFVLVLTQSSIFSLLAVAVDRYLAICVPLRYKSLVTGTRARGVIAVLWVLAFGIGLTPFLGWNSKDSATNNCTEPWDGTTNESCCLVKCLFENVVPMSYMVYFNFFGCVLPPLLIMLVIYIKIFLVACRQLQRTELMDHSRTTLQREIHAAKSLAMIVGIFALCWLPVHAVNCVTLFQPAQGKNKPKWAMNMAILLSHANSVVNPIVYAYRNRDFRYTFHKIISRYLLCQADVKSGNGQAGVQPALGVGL
Method in brief: (§2)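 Run 60 min at 25 °C in 50 mM Tris-HCl, 10 mM MgCl2, 1 mM EDTA, 0.1 mM benzamidine, pH 7.4, with 2 IU/mL adenosine deaminase, 40 nM radioligand and CHO membranes (20 µg protein/assay). At least six to eight test concentrations. Nonspecific binding with 100 µM NECA. Filtration and counting, Ki by Cheng-Prusoff.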

Adenosine receptor A2b = molecular target: T2, Adenosine receptor A2b (Homo sapiens, UniProt P29275); experiment: as §1; method in brief: as §2
T2 sequence (P29275 whole entry): T1 sequence (whole entry)

Adenosine receptor A1 = molecular target: T3, Adenosine receptor A1 (Homo sapiens, UniProt P30542); experiment: (§3) Displacement of [3H]DPCPX from human adenosine A1 receptor expressed in CHO cells
T3 sequence (P30542 whole entry): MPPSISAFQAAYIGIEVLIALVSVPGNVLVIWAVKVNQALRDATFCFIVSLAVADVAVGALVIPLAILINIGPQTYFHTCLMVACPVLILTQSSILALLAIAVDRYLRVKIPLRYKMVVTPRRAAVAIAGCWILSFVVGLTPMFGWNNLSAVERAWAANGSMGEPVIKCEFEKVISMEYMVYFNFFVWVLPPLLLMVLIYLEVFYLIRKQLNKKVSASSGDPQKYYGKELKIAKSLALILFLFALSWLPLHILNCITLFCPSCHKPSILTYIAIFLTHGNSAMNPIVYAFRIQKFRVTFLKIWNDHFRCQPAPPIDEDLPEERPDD
Method in brief: (§4)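 Membranes from transfected CHO cells (50 µg protein/assay) in 50 mM Tris-HCl pH 7.4, incubated 120 min at 25 °C with 1 nM radioligand and at least six to eight test concentrations. Nonspecific binding with 10 µM CHA. Filtration on GF/B filters and scintillation counting. Ki from IC50 by Cheng-Prusoff, nonlinear least-squares fitting.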

[2] = molecular target: T4, Adenosine receptor A1 (Homo sapiens) (UniProt P30542); experiment: as §3; set-up: concentration or dose not given beside the values; settings: concentration not given here; method in brief: as §4
T4 sequence (whole entry): T3 sequence (P30542 whole entry)

Adenosine receptor A3 = molecular target: T5, Adenosine receptor A3 (Homo sapiens, UniProt P0DMS8); experiment: Displacement of [3H]MRE 3008F20 from human adenosine A3 receptor expressed in CHO cells
T5 sequence (P0DMS8 whole entry): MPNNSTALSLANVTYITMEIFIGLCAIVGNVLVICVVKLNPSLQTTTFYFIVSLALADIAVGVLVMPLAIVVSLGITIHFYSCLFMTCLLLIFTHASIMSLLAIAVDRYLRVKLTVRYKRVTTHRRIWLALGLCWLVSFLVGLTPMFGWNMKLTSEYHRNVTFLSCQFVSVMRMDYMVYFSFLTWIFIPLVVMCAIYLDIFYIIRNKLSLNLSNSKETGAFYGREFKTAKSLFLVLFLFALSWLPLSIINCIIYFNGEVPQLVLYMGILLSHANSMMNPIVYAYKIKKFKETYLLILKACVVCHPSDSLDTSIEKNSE

Adenosine receptor A2a = Adenosine receptor A2a (Homo sapiens, UniProt P29274); experiment: Displacement of [3H]ZM241385 from human adenosine A2A receptor expressed in CHO cells; settings: for inhibition: concentration not given here
Method in brief: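 CHO-derived membranes (50 µg protein/assay) in 50 mM Tris-HCl, 10 mM MgCl2, pH 7.4, competed with at least six to eight compound concentrations for 60 min at 25 °C. Nonspecific binding defined by 1 µM ZM 241385. Bound ligand collected on GF/B filters and counted. Ki derived from IC50 via Cheng-Prusoff.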

Chain of Adenosine receptor A2a (P29274 whole entry): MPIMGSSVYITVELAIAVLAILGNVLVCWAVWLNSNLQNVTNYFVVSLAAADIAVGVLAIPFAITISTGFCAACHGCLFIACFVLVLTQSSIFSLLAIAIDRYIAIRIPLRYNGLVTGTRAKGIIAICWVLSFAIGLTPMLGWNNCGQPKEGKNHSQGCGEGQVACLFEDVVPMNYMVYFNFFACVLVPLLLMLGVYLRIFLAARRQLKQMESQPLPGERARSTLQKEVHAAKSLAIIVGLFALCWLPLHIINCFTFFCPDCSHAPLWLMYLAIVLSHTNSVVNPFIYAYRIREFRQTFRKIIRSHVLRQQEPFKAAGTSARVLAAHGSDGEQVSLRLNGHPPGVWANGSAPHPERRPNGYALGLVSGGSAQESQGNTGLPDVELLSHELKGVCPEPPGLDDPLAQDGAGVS

Compound: CCOC(=O)c1c(CC)nc(-c2ccccc2)c(C(=O)OCC)c1CC
Ki (Adenosine receptor A3): 120 nM

Compound: Cc1cccnc1-c1nc(NC(=O)Nc2ccccc2)c2ccccc2n1
Ki (Adenosine receptor A3): 260 nM

Compound: CCCOC(=O)c1c(C)nc(-c2ccccc2)c(C(=O)OCC)c1C
Ki (Adenosine receptor A3): 210 nM

Compound: CCOC(=O)c1c(CC)c(C(=O)OCC)c(-c2ccccc2)[n+](C)c1C
Ki (Adenosine receptor A3): 380 nM

Compound: CCOC(=O)c1c(C)nc(-c2ccccc2)c(C(=O)OCC)c1CC
Ki (Adenosine receptor A3): 180 nM

Compound: CCCc1c(C(=O)SCC)c(C)nc(-c2ccccc2)c1C(=O)OCC
Ki (Adenosine receptor A3): 194 nM

Compound: O=C(Nc1ccncc1)Nc1nc2nn(CCOCc3ccccc3)cc2c2nc(-c3ccco3)nn12
inhibition [1]: 65% | Ki (Adenosine receptor A2b): > 1000 nM | Ki (Adenosine receptor A1): > 1000 nM | inhibition [2]: 71% | Ki (Adenosine receptor A3): 27 nM | Ki (Adenosine receptor A2a): > 1000 nM | inhibition (Adenosine receptor A2a): 97%

Compound: O=C(Nc1ccccc1)Nc1ncnc2ccccc12
Ki (Adenosine receptor A3; cho): 1200 nM

Compound: O=C(Nc1cccnc1)Nc1nc2nn(CCO)cc2c2nc(-c3ccco3)nn12
inhibition [1]: 99% | Ki (Adenosine receptor A2b): > 1000 nM | Ki (Adenosine receptor A1): > 1000 nM | inhibition [2]: 92% | Ki (Adenosine receptor A3): 34 nM | Ki (Adenosine receptor A2a): > 1000 nM | inhibition (Adenosine receptor A2a): 93%

Now from value to molecule:

inhibition [1]: 71% | Ki (Adenosine receptor A2b): > 1000 nM | Ki (Adenosine receptor A1): > 1000 nM | inhibition [2]: 74% | Ki (Adenosine receptor A3): 5.1 nM | Ki (Adenosine receptor A2a): > 1000 nM | inhibition (Adenosine receptor A2a): 96%
Compound: O=C(Nc1ccncc1)Nc1nc2nn(CCO)cc2c2nc(-c3ccco3)nn12

Ki (Adenosine receptor A3): 0.86 nM
Compound: CCn1cc2c(nc(NC(=O)Nc3ccc(F)cc3)n3nc(-c4ccco4)nc23)n1

Ki (Adenosine receptor A3): 0.56 nM
Compound: CCn1cc2c(nc(NC(=O)Nc3ccccc3OC)n3nc(-c4ccco4)nc23)n1

Ki (Adenosine receptor A3): 19 nM
Compound: CCCOC(=O)c1c(-c2ccccc2)nc(CC)c(C(=O)OCC)c1CCC

Ki (Adenosine receptor A3): 0.14 nM
Compound: CCn1cc2c(n1)N=C(NC(=O)Nc1ccc(C)cc1)N1N=C(c3ccco3)NC21 (stereo unspecified)

Ki (Adenosine receptor A3): 13.4 nM
Compound: CCOC(=O)c1c(-c2ccccc2)nc(CC)c(C(=O)SCC)c1CC

Ki (Adenosine receptor A3): 8.3 nM
Compound: CCCOC(=O)c1c(-c2ccccc2)nc(CC)c(C(=O)OCC)c1CC

inhibition [1]: 58% | Ki (Adenosine receptor A2b): > 1000 nM | Ki (Adenosine receptor A1): > 1000 nM | inhibition [2]: 85% | Ki (Adenosine receptor A3): 9 nM | Ki (Adenosine receptor A2a): > 1000 nM | inhibition (Adenosine receptor A2a): 82%
Compound: O=C(Nc1cccnc1)Nc1nc2nn(CCOCc3ccccc3)cc2c2nc(-c3ccco3)nn12

Ki (Adenosine receptor A3): 7.9 nM
Compound: CCCOC(=O)c1c(CC)nc(-c2cccc(Cl)c2)c(C(=O)OCCC)c1CC

inhibition [1]: 66% | Ki (Adenosine receptor A2b): > 1000 nM | Ki (Adenosine receptor A1): > 1000 nM | inhibition [2]: 74% | Ki (Adenosine receptor A3): 14 nM | Ki (Adenosine receptor A2a): > 1000 nM | inhibition (Adenosine receptor A2a): 89%
Compound: O=C(Nc1ccncc1)Nc1nc2nn(CCCOCc3ccccc3)cc2c2nc(-c3ccco3)nn12

Ki (Adenosine receptor A3): 20 nM
Compound: CCOC(=O)c1c(-c2ccccc2)nc(C)c(C(=O)SCC)c1C

inhibition [1]: 73% | Ki (Adenosine receptor A2b): > 1000 nM | Ki (Adenosine receptor A1): 350 nM | Ki (Adenosine receptor A3): 2 nM | Ki (Adenosine receptor A2a): > 1000 nM | inhibition (Adenosine receptor A2a): 95%
Compound: O=C(Nc1ccncc1)Nc1nc2nn(CCCO)cc2c2nc(-c3ccco3)nn12

From ChEMBL document CHEMBL1138915, “Pharmacophore based receptor modeling: the case of adenosine A3 receptor antagonists. An approach to the optimization of protein models” (J Med Chem, 2006)
